From PubChem
Compounds with a hit are over-represented: about 2.9% of the library has one in this group of screens.
SENP8 block-1: blocks the human protease SENP8; AID 2540; actives 1.2% (n = 330,000); inhibition, % at 10 µM; purified SENP8, Z-RLRGG-aminoluciferin cleavage, luminescence; in the data active = inhibition above about 50%
SENP8 block-2: inhibitors of human SENP8 protease; actives 0.64% (n = 360,000); AID 602440; inhibition, % at 20 µM; recombinant SENP8, Nedd8 substrate fluorescence; in the data active = inhibition mostly above about 40%, no sharp cut-off; inactive = mostly below about 27%
SENP1 inh: SENP1 (human) catalytic domain inhibition | Q9P0U3 | recombinant SENP1 catalytic domain, CyPet-SUMO1-YPet FRET cleavage | inhibition, % at 10 µM | actives 0.21% (n = 360,000) | AID 624204;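 active = inhibition at least 30% at 10 µM, raw YFP signal under a set limit, fluorescence ratio 0.5 to 1.5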;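 also: 0% = enzyme with DMSO and 100% = no enzyme wells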
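System: Recombinant human SENP1 catalytic domain, His6-tagged | Incubation: Enzyme reaction for 50 min at room temperature, dark | Medium: Tris pH 8 with BME, BSA, NP40 and catalase | Also added: 25 nM SUMO1 FRET substrate | Compound: 10 µM single point, 0.5% DMSO | Measured by: FRET fluorescence in CFP and YFP emission channels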
SENP7 inh: inhibitors of human SENP7 protease; Q9BQF6; recombinant SENP7, Z-RLRGG-aminoluciferin luminescence, 40 min; actives 1.5% (n = 330,000); inhibition, % at 5 µM;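 active = inhibition above about 50% at the single test dose, limit read from the data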;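 also: plate controls were DMSO with enzyme for no effect and no enzyme buffer wells for full effect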
Target sequence (Q9BQF6 706-1050 limits assumed): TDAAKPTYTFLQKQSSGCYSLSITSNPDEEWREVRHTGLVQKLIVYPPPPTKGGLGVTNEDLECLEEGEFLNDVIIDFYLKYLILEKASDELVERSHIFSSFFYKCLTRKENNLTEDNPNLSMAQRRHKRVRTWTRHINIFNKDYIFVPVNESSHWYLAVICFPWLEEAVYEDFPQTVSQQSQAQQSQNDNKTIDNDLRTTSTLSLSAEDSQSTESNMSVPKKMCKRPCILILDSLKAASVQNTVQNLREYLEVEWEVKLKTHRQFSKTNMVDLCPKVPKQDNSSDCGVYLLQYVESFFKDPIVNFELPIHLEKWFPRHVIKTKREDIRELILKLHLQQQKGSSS
HSP90 inh: HSP90 refolding inhibition in rabbit reticulocyte lysate; luciferase refolding luminescence, 3 h; inhibition, % at 5.6 µM; actives 0.91% (n = 290,000); AID 1789;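 active = inhibition above the screen-wide mean plus 3 SD, computed separately per campaign, cut at about 16% in these data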;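 also: 0% = DMSO wells and 100% = 60 µM geldanamycin wells; inhibitors lower the luminescence because luciferase stays unfolded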
SENP6 inh: inhibitors of human SENP6 protease. Q9GZR1. Recombinant SENP6 catalytic domain, aminoluciferin luminescence. inhibition, % at 10 µM. actives 1.8% (n = 330,000). AID 2599;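 active = inhibition above about 50% at the single tested dose, limit read from the data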;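 also: plate controls were DMSO wells with enzyme for no effect and DMSO wells lacking enzyme for full effect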
SENP8 conf: human SENP8 inhibition, confirmed. actives 40% (n = 6,200). AID 488912. Recombinant SENP8, Z-RLRGG-aminoluciferin luminescence, 60 min. shares compounds with SENP7 inh. inhibition, % at 12.5 µM;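 active = mean inhibition across replicates above about 50%, limit read from the data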
SENP6 conf: human SENP6 inhibition, confirmed; inhibition, % at 12.5 µM; shares compounds with SENP7 inh; recombinant SENP6, Z-RLRGG-aminoluciferin luminescence; actives 58% (n = 6,200)
SENP7 confirm: human SENP7 inhibition, confirmed. shares compounds with SENP7 inh. recombinant SENP7, Z-RLRGG-aminoluciferin luminescence, 40 min. inhibition, % at 12.5 µM. actives 69% (n = 6,200)
Casp3 select: selectivity test for SENP inhibitors: human caspase-3 inhibition; inhibition, % at 12.5 µM; actives 60% (n = 6,200); purified caspase-3, Z-DEVD-aminoluciferin luminescence, 60 min; shares compounds with SENP7 inh;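 active = mean inhibition above about 50%, limit read from the data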;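 also: plate controls were enzyme with DMSO for no effect and wells without caspase-3 for full effect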
Target sequence (P42574 28-227 limits assumed): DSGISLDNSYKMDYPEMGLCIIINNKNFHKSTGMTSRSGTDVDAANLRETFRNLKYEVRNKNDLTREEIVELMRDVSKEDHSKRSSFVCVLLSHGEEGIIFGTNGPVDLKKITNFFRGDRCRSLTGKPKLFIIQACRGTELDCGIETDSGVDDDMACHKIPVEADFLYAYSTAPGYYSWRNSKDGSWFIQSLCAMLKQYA
Luc interf: interferes with luciferase luminescence in SENP counter-screen; inhibition, % at 12.5 µM; actives 39% (n = 6,200); Pre-incubated SENP8/Z-RLRGG-aminoluciferin, luciferase luminescence interference; shares compounds with SENP7 inh; AID 488919;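 active = mean inhibition above about 50% when retested at one dose, limit read from the data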;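 also: plate controls were DMSO wells with completed reaction for no effect and substrate without enzyme for full effect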
The depositor's hits bear a star; i = inactive; / = no result shown.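 The calls were made as follows, unless noted: active = mean inhibition above about 50% in the one-dose retest (limit read from the data); inactive = the rest.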

SMILES	SENP8 block-1	SENP8 block-2	SENP1 inh	SENP7 inh	HSP90 inh	SENP6 inh	SENP8 conf	SENP6 conf	SENP7 confirm	Casp3 select	Luc interf
COc1ccc(/C(C)=N/Nc2nncc3ccccc23)cc1	46	23	2	75*	0	46	2	6	10	18	-4
O=C(CCN1C(=O)/C(=C/c2ccccc2Cl)SC1=S)Nc1cccnc1	5	23	5	1	4	4	/	/	/	/	/
O=c1oc2cc(OCc3c(F)cccc3Cl)ccc2cc1-c1ccccn1	-10	-389	-58	-11	-1	-27	/	/	/	/	/
COc1cccc(CN2CCN(C(=O)c3oc4c(F)cccc4c3C)CC2=O)c1	7	1	-1	10	1	87*	-20	-17	-5	-9	-6
COc1cccc(NC(=O)c2ccc3c(c2)N(C)CCS3)c1	94*	-466	-20	96*	-1	91*	95*	96*	100*	94*	96*
CC(C)c1cc(C(=O)Nc2cccc(Cl)c2)no1	89*	18	2	91*	6	89*	94*	96*	102*	92*	88*
CC(=O)NS(=O)(=O)c1ccc(NC(=O)C(C)NS(=O)(=O)/C=C/c2ccccc2)cc1 (stereo not given)	3	-2	1	3	/	-7	/	/	/	/	/
O=C(Nc1cccc2nsnc12)c1ccc2c(c1)OCO2	52*	-407	-61	60*	-9	69*	30	66*	77*	67*	11
CC1=C(C(=O)N2CCOCC2)CC(CC(=O)NC(c2ccccc2)c2ccccc2)C(=O)N1Cc1ccc(F)cc1 (stereo not given)	/	14	1	/	/	/	/	/	/	/	/
COc1ccc(OC)c(/C=C2/Sc3ccccc3C2=O)c1	-6	-43	-25	1	4	15	/	/	/	/	/
Clc1ccc(CN=C2Nc3ccccc3CS2)cc1	44	11	0	60*	1	69*	66*	68*	87*	48	80*
Cc1ccc(NC(=O)c2ccc(NCCN)c([N+](=O)[O-])c2)cc1	2	13	2	2	-1	-10	/	/	/	/	/
N#C/C(=C(/O)C(Cl)(Cl)Cl)c1nc2ccccc2[nH]1	87*	29	-9	75*	2	96*	90*	90*	100*	91*	55*
CCn1cc(CNC(=O)c2cc(COc3ccc(F)cc3F)on2)cn1	-7	9	4	-6	-3	-37	/	/	/	/	/
Cc1ccc(C(=O)COC(=O)C2CC(=O)N(c3nc(-c4ccccc4)cs3)C2)cc1 (stereo not given)	3	10	1	5	0	6	/	/	/	/	/
O=C1OC(c2ccccc2)=C/C1=C/c1cccs1	38	11	-21	57*	1	59*	24	37	46	35	20
COc1ccccc1N=C(C)C1=C(O)CSC1=O	-6	28	-18	9	2	-10	/	/	/	/	/
Cc1nc(NC(=O)c2ccccc2)sc1C	78*	6	-1	92*	7	90*	90*	91*	100*	95*	89*
CC(NC(=O)Cc1ccccc1)c1ccccc1 (stereo not given)	8	7	0	-2	-1	-2	/	/	/	/	/
Clc1ccccc1-c1nc(-c2ccccc2)n[nH]1	53*	6	0	74*	0	74*	-6	57*	85*	62*	66*
COCC(C)N1C(=O)Cc2c1nc(N)c1c(N)nc(N3CCN(c4ccccc4F)CC3)c(C#N)c21 (stereo not given)	26	-394	-68	24	-3	75*	-9	-3	-4	-2	-5
Cn1c(=O)c(=O)n(C)c2cc(N3CCOCC3)c(NS(=O)(=O)c3ccc(Br)cc3)cc21	-4	-40	-1	0	-3	7	/	/	/	/	/
N#Cc1c(Cc2cccc3ccccc23)nn(CCO)c1N	7	17	3	-3	/	-2	/	/	/	/	/
COc1ccc(CN(C)c2ncnc3sccc23)c(OC)c1OC	-5	-8	-41	-7	-4	-7	/	/	/	/	/
COc1ccc(NC(=O)Nc2ccc(F)cc2F)cc1	59*	6	1	80*	5	74*	58*	71*	93*	80*	26
SMILES	SENP8 block-1	SENP8 block-2	SENP1 inh	SENP7 inh	HSP90 inh	SENP6 inh	SENP8 conf	SENP6 conf	SENP7 confirm	Casp3 select	Luc interf
Clc1ccc(-c2nnc(SCc3ccon3)o2)c(Cl)c1	61*	8	-1	57*	1	70*	11	62*	87*	64*	61*
O=C(N/N=C\c1ccc(O)c([N+](=O)[O-])c1)C1COc2ccccc2O1 (stereo not given)	6	14	-3	10	0	-9	/	/	/	/	/
N=C1S/C(=C\c2ccco2)C(=O)N1c1nccs1	53*	14	-7	-6	2	58*	-14	-1	23	31	2
CC(C)Cc1cc(C(=O)Nc2ccc(F)cc2F)no1	45	23	2	56*	0	64*	-8	47	82*	60*	5
CCOC(=O)C1=CCN(S(=O)(=O)c2ccccc2Cl)C1c1cccc(Br)c1 (stereo not given)	/	5	1	/	/	/	/	/	/	/	/
CSc1ccccc1NC(=O)Nc1cccc(F)c1	69*	6	1	83*	0	86*	87*	86*	98*	79*	68*
Cc1ccoc1C(=O)Nc1ccc(CC(=O)O)cc1	2	17	3	8	5	31	/	/	/	/	/
Fc1ccc(NC(=S)N2CCc3ccccc32)cc1	-2	2	7	-9	4	-3	/	/	/	/	/
COc1ccc(-c2cc3cccc(OC)c3oc2=O)cc1	80*	-293	7	87*	14	81*	89*	90*	99*	88*	76*
Cc1cc(-c2nn3c(C)nnc3s2)ccc1NC(=O)C(C)(C)C	13	2	5	43	10	33	/	/	/	/	/
COC(=O)c1ccc(S(=O)(=O)NCCSc2nnc3c4ccccc4n(C)c3n2)cc1	-6	-3	3	-2	4	-8	/	/	/	/	/
Cc1ccc(-n2[nH]c(C)c(C=Nc3ccc(S(=O)(=O)Nc4nccs4)cc3)c2=O)cc1C	2	29	4	0	-3	14	/	/	/	/	/
